Reference: ChEMBL document CHEMBL1127802, “Selective inhibitors of monoamine oxidase. 2. Arylamide SAR” (J Med Chem, 1994)
Each block holds one compound with its values, some of them ahead of it.

What was measured:
[1] = target: T1, MAO A (monoamine oxidase A) (Rattus norvegicus, UniProt P21396); experiment: Inhibitory activity against monoamine oxidase A (MAO A) from rat brain using a radiometric procedure with [3H]5-HT at 1 uM; settings: rat brain monoamine oxidase A preparation, probe [3H]5-HT
T1 sequence (P21396 whole entry): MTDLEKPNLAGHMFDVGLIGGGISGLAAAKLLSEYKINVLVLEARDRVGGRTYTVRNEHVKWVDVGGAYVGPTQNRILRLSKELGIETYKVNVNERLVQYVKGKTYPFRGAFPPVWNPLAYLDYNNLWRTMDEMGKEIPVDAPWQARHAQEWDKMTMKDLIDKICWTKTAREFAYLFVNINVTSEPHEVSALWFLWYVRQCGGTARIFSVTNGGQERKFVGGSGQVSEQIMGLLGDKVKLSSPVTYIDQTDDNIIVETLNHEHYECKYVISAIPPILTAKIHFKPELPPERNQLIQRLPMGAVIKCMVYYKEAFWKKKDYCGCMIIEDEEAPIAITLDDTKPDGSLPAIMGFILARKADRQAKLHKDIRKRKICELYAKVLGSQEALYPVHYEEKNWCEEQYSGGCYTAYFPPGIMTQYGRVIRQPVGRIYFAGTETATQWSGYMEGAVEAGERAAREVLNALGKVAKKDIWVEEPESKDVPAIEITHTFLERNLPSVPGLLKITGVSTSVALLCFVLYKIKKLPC
Procedure, shortened: (§1)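 Rat brain mitochondrial MAO extract was preincubated with or without inhibitor for 15 min at 37 °C in 50 mM potassium phosphate, pH 7.4. […] Blanks contained 2 mM pargyline. Reactions were stopped with HCl, products extracted into ethyl acetate/toluene and counted by scintillation. Triplicates were averaged as % inhibition, and IC50 was taken from % inhibition vs log concentration.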

[2] = target: T2, MAO B (monoamine oxidase B) (Rattus norvegicus, UniProt P19643); experiment: Inhibitory activity against monoamine oxidase B (MAO B) from rat brain using a radiometric procedure with [14C]phenylethylamine at 1 uM; settings: rat brain monoamine oxidase B preparation, probe [14C]phenylethylamine
T2 sequence (P19643 whole entry): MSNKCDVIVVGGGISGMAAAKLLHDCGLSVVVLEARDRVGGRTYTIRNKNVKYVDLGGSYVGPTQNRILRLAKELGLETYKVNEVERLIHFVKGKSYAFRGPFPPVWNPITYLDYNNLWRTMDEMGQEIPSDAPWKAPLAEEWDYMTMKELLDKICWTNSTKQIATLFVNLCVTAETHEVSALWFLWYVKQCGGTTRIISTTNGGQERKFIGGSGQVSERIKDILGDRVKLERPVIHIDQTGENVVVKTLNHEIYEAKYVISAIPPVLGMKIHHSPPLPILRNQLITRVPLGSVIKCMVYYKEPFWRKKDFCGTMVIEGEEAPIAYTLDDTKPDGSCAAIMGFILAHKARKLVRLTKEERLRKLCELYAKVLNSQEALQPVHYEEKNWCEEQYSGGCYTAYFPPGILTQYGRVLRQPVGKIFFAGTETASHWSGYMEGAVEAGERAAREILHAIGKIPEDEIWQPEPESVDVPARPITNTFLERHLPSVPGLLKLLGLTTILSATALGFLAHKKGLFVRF
Procedure, shortened: (§2)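 Rat brain mitochondrial MAO extract was preincubated ± inhibitor for 15 min at 37 °C in 50 mM potassium phosphate, pH 7.4. […] Pargyline (2 mM) defined blanks. Acid stop, ethyl acetate/toluene extraction and scintillation counting followed. Triplicate means gave % inhibition, and IC50 was extrapolated from % inhibition vs log concentration plots.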

[3] = target: T3, Amine oxidase [flavin-containing] A (Rattus norvegicus, UniProt P21396); experiment: Inhibitory activity against monoamine oxidase A (MAO A) from rat brain using a radiometric procedure with [3H]5-HT; procedure, shortened: as §1
T3 sequence (P21396 whole entry): T1 sequence (P21396 whole entry)

[4] = target: T2, MAO B (monoamine oxidase B); experiment: Inhibitory activity against monoamine oxidase B (MAO B) from rat brain using a radiometric procedure with [14C]phenylethylamine at 0.1 uM; settings: rat brain monoamine oxidase B preparation, probe [14C]phenylethylamine; procedure, shortened: as §2
[5] = target: T2, MAO B (monoamine oxidase B); experiment: Inhibitory activity against monoamine oxidase B (MAO B) from rat brain using a radiometric procedure with [14C]phenylethylamine at 10 uM; settings: rat brain monoamine oxidase B preparation, probe [14C]phenylethylamine; procedure, shortened: as §2
[6] = target: T1, MAO A (monoamine oxidase A); experiment: Inhibitory activity against monoamine oxidase A (MAO A) from rat brain using a radiometric procedure with [3H]5-HT at 10 uM; settings: rat brain monoamine oxidase A preparation, probe [3H]5-HT; procedure, shortened: as §1
[7] = target: T1, MAO A (monoamine oxidase A); experiment: Inhibitory activity against monoamine oxidase A (MAO A) from rat brain using a radiometric procedure with [3H]- serotonin at 1 uM; settings: rat brain monoamine oxidase A preparation, probe [3H]-serotonin; procedure, shortened: as §1
[8] = target: T4, Amine oxidase [flavin-containing] B (Rattus norvegicus, UniProt P19643); experiment: Inhibitory activity against monoamine oxidase B (MAO B) from rat brain using a radiometric procedure with [14C]- phenethylamine at<10 uM; procedure, shortened: as §2
T4 sequence (P19643 whole entry): T2 sequence (P19643 whole entry)

[9] = target: T2, MAO B (monoamine oxidase B); experiment: Inhibitory activity against monoamine oxidase B (MAO B) from rat brain using a radiometric procedure with [14C]- phenethylamine at 1 uM; settings: rat brain monoamine oxidase B preparation, probe [14C]-phenethylamine; procedure, shortened: as §2
[10] = target: T2, MAO B (monoamine oxidase B); experiment: Inhibitory activity against monoamine oxidase B (MAO B) from rat brain using a radiometric procedure with [14C]- phenethylamine atb 10 uM; settings: rat brain monoamine oxidase B preparation, probe [14C]-phenethylamine
Procedure, shortened: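 Rat brain mitochondrial MAO extract preincubated ± inhibitor 15 min at 37 °C in 50 mM potassium phosphate pH 7.4. […] Blanks contained 2 mM pargyline. Stopped with HCl, products extracted into ethyl acetate/toluene, scintillation counted. Triplicates. IC50 from mean % inhibition vs log concentration plot.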

[11] = target: T3, Amine oxidase [flavin-containing] A; experiment: Inhibitory activity against monoamine oxidase A (MAO A) from rat brain using a radiometric procedure with [3H]- serotonin.; procedure, shortened: as §1
[12] = target: T1, MAO A (monoamine oxidase A); experiment: Inhibitory activity against monoamine oxidase A (MAO A) from rat brain using a radiometric procedure with [3H]- serotonin at 0.1 uM; settings: rat brain monoamine oxidase A preparation, probe [3H]-serotonin; procedure, shortened: as §1
[13] = target: T2, MAO B (monoamine oxidase B); experiment: Inhibitory activity against monoamine oxidase B (MAO B) from rat brain using a radiometric procedure with [14C]- phenethylamine at 0.1 uM; settings: rat brain monoamine oxidase B preparation, probe [14C]-phenethylamine; procedure, shortened: as §2

inhibition [1]: 13%
inhibition at 1 µM [2]: 37%
Structure (SMILES): CC(=O)Nc1ccc2c(c1)CCC2

IC50 [3]: 0.014 µM
inhibition at 0.1 µM [4]: 0%
Structure (SMILES): CC(=O)Nc1ccc2c(c1)S(=O)(=O)c1ccccc1O2

inhibition at 10 uM [5]: 38%
inhibition [6]: 54%
Structure (SMILES): CC(=O)Nc1nc2cc(C)c(C)cc2s1

IC50 [3]: 0.06 µM
inhibition at 1 µM [2]: -1%
Structure (SMILES): CC(=O)Nc1ccc2c(c1)S(=O)(=O)c1ccccc1C2=O

inhibition [6]: 80%
Structure (SMILES): CC(=O)Nc1ccc2c3ccccc3n(CCCN3CCN(C)CC3)c2c1

IC50 [3]: 0.03 µM
Structure (SMILES): CC(=O)Nc1ccc2c3ccccc3n(C)c2c1

IC50 [3]: 1.2 µM
Structure (SMILES): CCC(=O)Nc1ccc2c(c1)-c1ccccc1S2(=O)=O

inhibition at 10 uM [5]: 22%
inhibition [6]: 42%
Structure (SMILES): CC(=O)Nc1ccc2c(c1)COCO2

IC50 [3]: 0.7 µM
Structure (SMILES): CC(=O)Nc1ccc2c(c1)S(=O)(=O)c1ccc(C)cc1C2=O

IC50 [3]: 0.04 µM
inhibition at 1 µM [2]: 3%
Structure (SMILES): CC(=O)Nc1ccc2c(c1)C(=O)c1ccccc1-2

inhibition at 10 uM [5]: -2%
inhibition [6]: 8%
Structure (SMILES): CC(=O)Nc1nc2ccccc2[nH]1

inhibition [1]: 60%
inhibition at 1 µM [2]: 18%
Structure (SMILES): CC(=O)Nc1ccc2c(c1)S(=O)(=O)c1ccccc1N2C

inhibition at 1 µM [7]: 5%
inhibition [8]: 53%
Structure (SMILES): CC(=O)Nc1cc2ccccc2oc1=O

inhibition [1]: 74%
inhibition at 1 µM [2]: 26%
Structure (SMILES): NC(=O)Nc1ccc2c(c1)[nH]c1ccccc12

IC50 [3]: 0.3 µM
Structure (SMILES): CC(=O)Nc1ccc2c(c1)oc1ccccc12

inhibition at 1 µM [9]: 27%
inhibition at 1 µM [7]: 4%
Structure (SMILES): CC(=O)Nc1ccc2c(cnn2C(C)=O)c1

IC50 [3]: 1 µM
Structure (SMILES): Nc1ccc2c(c1)-c1ccccc1S2(=O)=O

inhibition [1]: 0%
inhibition at 1 µM [2]: 11%
Structure (SMILES): CC(=O)Nc1ccc2[nH]c(=O)c3ccccc3c2c1

Structure (SMILES): CC(=O)Nc1ccc2c(c1)[nH]c1ccccc12
inhibition at 10 uM [10]: 38%
IC50 [11]: 0.043 µM

inhibition at 10 uM [5]: 18%
inhibition [6]: 50%
Structure (SMILES): CC(=O)Nc1nc2cc(C)c(C)cc2[nH]1

IC50 [3]: 1.3 µM
Structure (SMILES): CC(=O)Nc1ccc2c(c1)C(=O)c1cc([N+](=O)[O-])ccc1-2

inhibition at 10 uM [5]: 3%
inhibition [6]: 18%
Structure (SMILES): O=CN(C=O)c1ccc2c(c1)S(=O)(=O)c1ccccc1C2=O

inhibition [1]: 31%
inhibition at 1 µM [2]: 25%
Structure (SMILES): CC(=O)Nc1ccc(Oc2ccc(CS(C)(=O)=O)cc2)cc1

inhibition [1]: 0%
Structure (SMILES): CC(=O)N(C)c1ccc2c(c1)-c1ccccc1S2(=O)=O

inhibition at 10 uM [5]: 13%
inhibition [6]: 22%
Structure (SMILES): NC(=O)Nc1ccccc1-c1ccccc1

inhibition [1]: 72%
inhibition at 1 µM [2]: 21%
Structure (SMILES): CC(=O)Nc1ccc2c(O)c3ccccc3nc2c1

inhibition at 0.1 uM [12]: 10%
inhibition at 0.1 µM [13]: 23%
Structure (SMILES): CC(=O)Nc1ccc2oc(=O)c3ccccc3c2c1

inhibition [1]: 55%
inhibition at 1 µM [2]: 0%
Structure (SMILES): CC(=O)Nc1ccc2c(c1)c(O)nc1ccccc12
